Screening data as filed in PubChem BioAssay.
An excerpt weighted towards active compounds, which were near 6.8% of everything screened.
PHOSPHO1 block: blocks human PHOSPHO1 phosphatase activity; Q8TCT1; recombinant PHOSPHO1, absorbance phosphatase assay; inhibition, % at 13.3 µM; 290,000 tested, 1.1% active; in the data active = inhibition above about 60%
Target sequence (Q8TCT1 whole entry, looked up): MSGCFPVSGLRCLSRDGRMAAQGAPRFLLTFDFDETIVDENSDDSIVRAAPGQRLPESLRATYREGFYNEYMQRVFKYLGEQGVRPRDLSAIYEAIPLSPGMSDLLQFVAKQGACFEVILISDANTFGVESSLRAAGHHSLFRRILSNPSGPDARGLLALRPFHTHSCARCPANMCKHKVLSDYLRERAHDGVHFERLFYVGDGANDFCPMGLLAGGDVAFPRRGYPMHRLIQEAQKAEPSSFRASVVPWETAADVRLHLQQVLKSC
AI-2 QS mod: modulates the Vibrio harveyi AI-2 quorum sensing system; Vibrio harveyi JMH597 AI-2 luminescence/OD600 ratio, 9 h; active compounds read low; strain lacks LuxN and CqsS sensors; 0 = neutral-control median; AID 2094; 300,000 tested, 0.4% active; activity change, % at 7.5 µM; in the data active = activity change below about -75%, passing the limit was not always enough; inconclusive = no clear call, values can overlap the other calls;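 note: luminescence divided by OD600 gain over 9 h not by final OD600 alone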
ALR inh: blocks human ALR sulfhydryl oxidase activity; purified ALR, DTT oxidation, H2O2 HRP-luminol luminescence; inhibition, % (concentration not given with the values); 290,000 tested, 3.8% active; AID 485317;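 active = mean replicate inhibition above about 79%, with every replicate also reaching it, limit read from the data; inconclusive = only one of the two criteria met; inactive = mean below limit and not every replicate reaching it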
HSF1 inhib: HSF1 inhibition | NIH3T3-HGL HSE-luciferase, MG132-induced, luminescence 8 h; active compounds read low | activity change, negative = inhibition, % at 7.5 µM (by protocol) | 300,000 tested, 0.77% active;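 active = more than half of replicate wells show activity change below -50%, luminescence cut by over half; inconclusive = some wells, but at most half, below -50%; inactive = no replicate well below -50%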;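 note: luciferase reports HSF-1 transcriptional activity via heat shock element; 0% = median of DMSO wells and -100% = zero luminescence signal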
HSF-1 act: increases HSF-1 driven luciferase reporter signal; NIH3T3-HGL HSF-1 luciferase reporter, MG132, 8 h; 100% = twice DMSO control signal; activation, % at 9 µM; 300,000 tested, 1.7% active;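 active = mean replicate activation of at least 50% with a set share of replicates each reaching 50%; inconclusive = only one of those two conditions met; inactive = mean below 50% and too few replicates reaching it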;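 note: 0% = median of the neutral control wells and 100% = twice that signal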
HCV core dimer: blocks dimerization of HCV core protein | TR-FRET GST/Flag-core106 dimerization, 1536-well | inhibition, % at 5 µM | 300,000 tested, 0.33% active | AID 1899;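 active = inhibition above the mean of all tested compounds plus 3 SD, set per screening campaign, cut at about 45% in these data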
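Assay system: GST-tagged and Flag-tagged HCV core protein residues 1-106 / Times: compound-protein-antibody incubation 4 h at 22.5 °C / Signal: time-resolved FRET, ex 340 nm, em 617 and 671 nm / Evaluation: % inhibition based on acceptor/donor emission ratio / Benchmarks: wells lacking GST-core106 and wells with excess unlabelled core106 / Repeats: singlicate, one well per compound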
Numbers without * were called inactive; ? = inconclusive; nt = no result given.

SMILES	PHOSPHO1 block	AI-2 QS mod	ALR inh	HSF1 inhib	HSF-1 act	HCV core dimer
C/C(=N\Nc1cc(N2CCOCC2)ncn1)c1ccc(O)cc1	39	17	97*	-6	-1	-4
O=C(NNC(=S)NCc1ccco1)c1ccc(Cl)s1	103*	16	10	20	18	0
CCOc1cccc(/C=N/NC(=O)CC2C(=O)NN=C2C)c1O (configuration not stated)	-1	9	98*	-4	-1	-2
Cc1ccc(C)c(CSc2ccc3nnc(-c4ccccn4)n3n2)c1	-19	18	nt	-1	5	12
CC(=O)Nc1ccc(Oc2sc(C(=O)c3ccccc3)c(N)c2C#N)cc1	20	-5	18	60	87*	-40
COc1cccc(NC(=O)CSCC(=O)Nc2ccccc2)c1	16	24	nt	4	1	3
Cc1ccc(NS(=O)(=O)c2ccc(OCC(=O)N3CCOCC3)cc2)cc1	11	6	-9	-12	-10	-1
Cc1ccc(NC(=O)c2ccccn2)c(Br)c1	-22	20	6	30	58*	1
O=C(Nc1ccc(Cl)cc1)N1CCC(c2ccccc2)C1 (configuration not stated)	-1	-2	nt	58	76*	-1
O=C(N[C@@H](Cc1ccccc1)C(=O)N[C@@H](Cc1ccccc1)C(=O)O)OCc1ccccc1	nt	18	nt	5	-3	4
Cn1c(NC(=O)CCC2CCCCC2)cc(=O)n(C)c1=O	5	12	44	36	55*	1
S=C(NCCN1CCOCC1)N/N=C/c1cccs1	33	13	9	-6	2	11
COc1ccc(N2CCN(S(=O)(=O)CCNS(=O)(=O)c3ccccc3)CC2)cc1	nt	2	6	13	35	-4
CC(OC(=O)CCN=C1NS(=O)(=O)c2ccccc21)C(=O)Nc1ccc(N(C)C)cc1 (configuration not stated)	nt	nt	99*	-7	-2	-7
O=C1NC[C@H](c2ccccc2)N(CCc2cccc3ccccc23)C1=O	34	6	nt	-3	-5	9
COc1ccc(C(C[N+](=O)[O-])C2(c3ccc(OC)c(OC)c3)C(=O)c3ccccc3C2=O)cc1 (configuration not stated)	-2	-14	62	146	214*	-42
O=C(COC(=O)CNC(=O)c1ccccc1)NCc1ccc2c(c1)OCO2	nt	nt	-1	nt	nt	nt
CC(=O)Nc1cc(-c2ccc(F)cc2)[nH]n1	24	7	26	0	9	-1
Fc1ccc(-n2cc(CNCCc3ccccn3)c(-c3ccccc3Cl)n2)cc1	67*	28	-4	-52*	-65	0
CNC(=O)C(=O)NCCCN1CCOCC1	49	4	-3	0	-3	-2
COc1ccc(/C=C(/NC(=O)c2ccco2)C(=O)N2CCOCC2)cc1	41	0	-2	-14	5	-5
CCn1c(C)nc2cc(C(=O)N/N=C/c3ccc(OC)cc3)ccc21	28	24	2	6	14	-1
CCOc1ccc(N/N=C(/C#N)C(N)=O)cc1	-15	10	98*	-5	5	-7
CN(C)C(CNC(=O)CNC(=O)c1ccc(Br)cc1)c1ccccc1 (configuration not stated)	-3	5	-2	-3	-2	-2
CCN1C(=O)N/C(=C/c2ccc(C)o2)C1=O	-9	11	nt	-14	-13	7
COc1ccc(OC)c(NC(=O)CCN2CCN(c3ccccc3)CC2)c1	6	10	92*	-4	-9	4
